Activity calls are given as the source filed them.
Legend:
[1] = molecular target: T1, Aurora kinase A (Homo sapiens) (UniProt O14965); experiment: Inhibition of human N-terminal GST/His6-tagged Aurora A (M1 to S403 residues) expressed in baculovirus infected sf9 cells at 1 uM using tetra(LRRLSLG) as substrate by filter binding assay
T1 sequence (whole entry): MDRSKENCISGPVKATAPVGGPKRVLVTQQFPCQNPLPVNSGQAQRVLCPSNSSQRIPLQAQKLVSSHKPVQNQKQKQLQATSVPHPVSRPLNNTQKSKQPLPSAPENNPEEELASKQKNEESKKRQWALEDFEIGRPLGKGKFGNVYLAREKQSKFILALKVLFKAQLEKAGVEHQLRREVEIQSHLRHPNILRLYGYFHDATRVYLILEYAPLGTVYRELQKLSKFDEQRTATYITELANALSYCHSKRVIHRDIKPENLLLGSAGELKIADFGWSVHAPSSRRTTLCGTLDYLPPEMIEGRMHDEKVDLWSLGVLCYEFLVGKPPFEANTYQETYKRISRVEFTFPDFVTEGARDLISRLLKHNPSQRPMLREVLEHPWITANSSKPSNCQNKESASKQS
Method in brief: (§1)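 Single-point profiling at 1 μM in a 22-kinase panel, performed externally by ProQinase; activity read as residual percent of control.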

UO-31 = experiment: Growth inhibition of human UO31 cells incubated for 48 hrs by sulforhodamine B assay; assay type: functional, cell-based
Method in brief: (§2)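 NCI-60 panel growth inhibition, run by the U.S. National Cancer Institute; GI50 values are means of two test series.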

A549 = experiment: Growth inhibition of human A549/ATCC cells incubated for 48 hrs by sulforhodamine B assay; assay type: functional, cell-based
CAKI-1 = experiment: Growth inhibition of human Caki1 cells incubated for 48 hrs by sulforhodamine B assay; assay type: functional, cell-based
[2] = molecular target: Cyclin-dependent kinase 1/cyclin B1 (Homo sapiens) (UniProt P06493+P14635); experiment: Inhibition of recombinant human N-terminal GST/His6-tagged CDK1 (M1 to M297 residues)/Cyclin B1 (M1 to V433 residues) expressed in sf9 cells at 1 uM using RB-CTF as substrate by filter binding assay; method in brief: as §1
RXF 393 = experiment: Growth inhibition of human RXF393 cells incubated for 48 hrs by sulforhodamine B assay; assay type: functional, cell-based
[3] = molecular target: T2, Insulin-like growth factor 1 receptor (Homo sapiens, UniProt P08069); experiment: Inhibition of IGF1R in human PANC1 cells assessed as reduction in Akt phosphorylation at Ser473 residue after 24 hrs by immunoblot analysis; assay type: cell-based
Method in brief: (§3)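 Cells in their medium with 10% FBS exposed to rising concentrations for 24 h; whole-cell lysates immunoblotted for p-Akt (S473) and total Akt; PI3K inhibitor at 10 μM as positive control.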

[4] = molecular target: Fibroblast growth factor receptor 1 (Homo sapiens) (UniProt P11362); experiment: Inhibition of human N-terminal GST/His6-tagged FGFR1 (G400 to R820 residues) expressed in baculovirus infected sf9 cells at 1 uM using Poly(Glu,Tyr)4:1 as substrate by filter binding assay; method in brief: as §1
SW-620 = experiment: Growth inhibition of human SW620 cells incubated for 48 hrs by sulforhodamine B assay; assay type: functional, cell-based; method in brief: as §2
[5] = molecular target: T2, Insulin-like growth factor 1 receptor; experiment: Inhibition of IGF1R in human MCF7 cells assessed as reduction in Akt phosphorylation at Ser473 residue after 24 hrs by immunoblot analysis; assay type: cell-based; method in brief: as §3
A498 = experiment: Growth inhibition of human A498 cells incubated for 48 hrs by sulforhodamine B assay; assay type: functional, cell-based
COLO 205 = experiment: Growth inhibition of human COLO205 cells incubated for 48 hrs by sulforhodamine B assay; assay type: functional, cell-based
[6] = molecular target: T3, Aurora kinase C (Homo sapiens) (UniProt Q9UQB9); experiment: Inhibition of human N-terminal GST-tagged Aurora B (M1 to S27 residues) expressed in sf9 cells at 1 uM using CDC25C-derived peptide as substrate by filter binding assay; method in brief: as §1
T3 sequence (whole entry): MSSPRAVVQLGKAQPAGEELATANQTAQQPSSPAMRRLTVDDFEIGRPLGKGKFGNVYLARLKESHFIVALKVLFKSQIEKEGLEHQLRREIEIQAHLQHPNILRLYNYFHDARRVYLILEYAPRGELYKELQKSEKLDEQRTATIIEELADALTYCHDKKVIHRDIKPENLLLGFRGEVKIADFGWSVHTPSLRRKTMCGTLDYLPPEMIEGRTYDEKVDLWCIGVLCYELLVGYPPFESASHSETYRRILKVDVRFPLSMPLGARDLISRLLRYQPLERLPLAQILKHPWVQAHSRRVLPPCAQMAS

[7] = molecular target: T2, Insulin-like growth factor 1 receptor; experiment: Inhibition of IGF1R in human HeLa cells assessed as reduction in Akt phosphorylation at Ser473 residue after 24 hrs by immunoblot analysis; assay type: cell-based; method in brief: as §3
LOX IMVI = experiment: Growth inhibition of human LOXIMVI cells incubated for 48 hrs by sulforhodamine B assay; assay type: functional, cell-based
HCT-15 = experiment: Growth inhibition of human HCT15 cells incubated for 48 hrs by sulforhodamine B assay; assay type: functional, cell-based
[8] = molecular target: T2, Insulin-like growth factor 1 receptor; experiment: Inhibition of IGF1R phosphorylation at Tyr1161 residue in human MCF7 cells at 0.5 uM after 1 hr by immunoblot analysis; assay type: cell-based
Method in brief: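 MCF7 (DMEM/10% FBS, 24 h) treated with increasing concentrations for 1 h; 40 μg lysate on 10% SDS-PAGE, probed with p-IGF-1R (Y1161) antibody 1:1000 overnight at 4 °C; β-actin loading control, PI3K inhibitor positive control.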

MOLT-4 = experiment: Growth inhibition of human MOLT4 cells incubated for 48 hrs by sulforhodamine B assay; assay type: functional, cell-based
MCF7 [9] = experiment: Induction of apoptosis in human MCF7 cells at 0.5 uM after 24 hrs by Annexin V-FITC/propidium iodide staining based FACS analysis; assay type: functional, cell-based
Method in brief: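 MCF7 grown 24 h in DMEM/10% FBS/1% PS, exposed 24 h, pelleted, stained with FITC-annexin V in HEPES binding buffer (pH 7.4, 1.8 mM CaCl2) 15 min dark at rt, then PI 10 min, analysed by flow cytometry; bortezomib positive control.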

NCI-H522 = experiment: Growth inhibition of human NCI-H522 cells incubated for 48 hrs by sulforhodamine B assay; assay type: functional, cell-based
SK-MEL-28 = experiment: Growth inhibition of human SK-MEL-28 cells incubated for 48 hrs by sulforhodamine B assay; assay type: functional, cell-based
HOP-92 = experiment: Growth inhibition of human HOP92 cells incubated for 48 hrs by sulforhodamine B assay; assay type: functional, cell-based
SK-MEL-2 = experiment: Growth inhibition of human SK-MEL-2 cells incubated for 48 hrs by sulforhodamine B assay; assay type: functional, cell-based
OVCAR-5 = experiment: Growth inhibition of human OVCAR5 cells incubated for 48 hrs by sulforhodamine B assay; assay type: functional, cell-based
MCF7 [10] = experiment: Cell cycle arrest in human MCF7 cells assessed as accumulation at G2/M phase up to 1 uM after 24 to 48 hrs by propidium iodide staining based FACS analysis; assay type: functional
Method in brief: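 MCF7 cells grown 24 h in DMEM with 10% FBS and 1% PS, then exposed to 1 μM for 24 and 48 h. Pellets fixed in 70% ethanol for at least 24 h, washed twice in ice-cold PBS, treated with RNase A (50 μg/mL, 1 h, 37 °C), stained with PI (50 μg/mL, 5 min), and DNA content read by FACS.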

CN1CCN(CCO/N=C2/C(=C3/C(=O)Nc4ccccc43)Nc3ccccc32)CC1
active: growth inhibition (GI) (UO-31) | growth inhibition (GI) (A549) | growth inhibition (GI) (CAKI-1) | growth inhibition (GI) (RXF 393) | inhibition [3] Dose-dependent effect | growth inhibition (GI) (SW-620) | inhibition [5] Dose-dependent effect | growth inhibition (GI) (A498) | growth inhibition (GI) (COLO 205) | inhibition [7] Dose-dependent effect | growth inhibition (GI) (LOX IMVI) | growth inhibition (GI) (HCT-15) | inhibition [8] | growth inhibition (GI) (MOLT-4) | Activity (MCF7 [9]) | growth inhibition (GI) (NCI-H522) | growth inhibition (GI) (SK-MEL-28) | growth inhibition (GI) (HOP-92) | growth inhibition (GI) (SK-MEL-2) | growth inhibition (GI) (OVCAR-5) | Activity (MCF7 [10])
inactive: inhibition [1] | inhibition [2] | inhibition [4] | inhibition [6]

Source: ChEMBL document CHEMBL4014343 (J Med Chem, 2017)
